Yeast lifespan up: compounds extending yeast replicative lifespan, primary screen, S. cerevisiae, OD615; S. cerevisiae growth with nicotinamide; deaD strain in restrictive glucose medium; inhibition of the nicotinamide effect, % at 10 µM; hit rate 0.68% among 130,000; AID 775, 2007;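 active = inhibition above a set limit, placed 3 SD over the median of all compounds, cut at about 26% in these data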;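 also: 0% = nicotinamide-treated wells and 100% = cells grown without nicotinamide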
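Test system: DeaD-strain S. cerevisiae / Buffer or medium: restrictive glucose medium / Also added: nicotinamide 1.5 mM / Doses: one concentration, 10 µM, DMSO 0.25% / Schedule: 48 h at 30 °C / Signal: OD615 measurement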
Yeast growth inh: growth inhibitors of yeast BB579 in restrictive medium, primary screen, yeast lifespan-shortening project, S. cerevisiae | OD615, 48 h | inhibition, % at 10 µM | hit rate 0.51% among 140,000;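 active = inhibition above a set limit, 3 SD over the mean compound inhibition, cut at about 44% in these data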
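System: DeaD yeast strain BB579; buffer or medium: CSMM-D dextrose restrictive medium; technique: OD at 615 nm; schedule: 4 h cell preincubation, 48 h compound exposure, 30 °C humidified; doses: single 10 µM dose; controls: amphotericin B 10 µg/mL, positive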
Phagocytosis inh: inhibitors of macrophage phagocytosis, primary screen, imaging, J774A.1 cells, IgG beads | J774A.1 macrophage IgG-bead phagocytosis | inhibition, % at 5 µM | hit rate 0.07% among 110,000 | AID 1029, 2008;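 active = inhibition above the mean of the plate negative controls plus 5 SD, cut at about 13% in these data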;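 also: phagocytic index as fraction of beads internalized from green versus red external bead signal; plate controls were DMSO negative control for no effect and cytochalasin-D positive control for full effect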
RAM inhibit: inhibitors of the yeast RAM network, primary screen, dse1pr::URA3 reporter, 5-FOA selection; inhibition, % at 50 µM; AID 868, 2007; hit rate 1.8% among 190,000; S. cerevisiae dse1pr::URA3 reporter, 5-FOA growth OD615, 2 d; analog-sensitive cbk1-as2 kinase mutant strain;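 active = inhibition above a set limit, 3 SD over mean compound inhibition, cut at about 8.4% in these data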;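 also: 0% = DMSO-only wells with no growth and 100% = 10 µM 1-NA-PP1 full growth; inhibition rescues growth on 5-FOA so higher OD means more RAM inhibition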
* = called active by the depositor; / = not tested or not shown. The list is not random: actives were taken first. Their share in the collection is about 2.7%.

SMILES	Yeast lifespan up	Yeast growth inh	Phagocytosis inh	RAM inhibit
CC1CN(c2ccccc2)CCN1Cc1nc(Cc2ccccc2)no1 (configuration not stated)	/	/	/	0
CCN(CC)S(=O)(=O)c1ccc2c(c1)C(=NO)c1cc(S(=O)(=O)N(CC)CC)ccc1-2	/	-46	/	10*
CN1C(=O)c2oc3ccccc3c(=O)c2C1c1ccccn1 (configuration not stated)	31*	-5	-2	0
COc1cc2nc(-c3ccc(Br)o3)oc(=O)c2cc1OC	-26	-13	95*	1
NS(=O)(=O)c1ccc(Nc2nc3ccccc3nc2NS(=O)(=O)c2cccc([N+](=O)[O-])c2)cc1	/	/	/	8.6*
O=C(CC(=O)c1cc(Cl)ccc1O)c1ccccc1	-12	82*	-1	2
Cc1ccc(S(=O)(=O)N[C@@H](Cc2ccccc2)C(=O)CCl)cc1	49*	-35	/	-1
COc1ccc(S(=O)(=O)N2CCCCCC2)cc1N(C)S(=O)(=O)c1ccccc1	6	0	0	10*
CCOC(=O)c1nc(NCc2cccc(OC)c2)c2ccccc2n1	/	/	/	-1
O=C(c1c[nH]c(C(=O)C(Cl)(Cl)Cl)c1)c1ccccc1Cl	90*	67*	-1	-1
COc1ccc(OCCn2c(C)c(/C=N/n3cnnc3)c3ccccc32)cc1	-5	-25	/	10.0*
O=C(c1ccccc1F)N(Cc1nc2ccccc2c(=O)[nH]1)C1CCCC1	/	/	/	0
CCC(=O)Nc1cccc(-c2csc(-c3ccccc3)n2)c1	-7	-7	0	3
Cn1c(Cc2ccccc2)nnc1SCC(=O)c1cccs1	0	-10	-1	1
COc1ccccc1OCCSc1nc2ccc([N+](=O)[O-])cc2s1	-5	-44	-9	1
Cc1cc(O)c(/C=N/Nc2ccc(F)cc2)c(=O)o1	/	/	/	0
O=C(O)c1cccc(S(=O)(=O)Nc2ccc(O)c(Sc3nc4ccccc4s3)c2)c1	/	/	/	5
CCOC(=O)c1cnn(-c2nc(-c3ccccc3)cs2)c1C(F)(F)F	-27	2	/	10*
COc1ccc(C=O)cc1COc1ccccc1F	2	-10	/	1
CCSc1nnc(NC(=O)c2cccc(S(=O)(=O)N(C)c3ccc(C)cc3)c2)s1	17	-17	/	5
CCC(C)NC(=O)C1CCN(S(=O)(=O)c2cccc3cccnc23)CC1 (configuration not stated)	-7	49*	0	1
CN(C[C@H](Cc1ccccc1)N(CCN(CCc1ccccc1)N=O)N=O)N=O	/	/	/	3
CCCCCn1nc(-c2ccccc2)c2nc3ccccc3nc21	-17	-50	/	7
CCCCn1c(N)c(S(=O)(=O)c2ccc(C)cc2)c2nc3ccccc3nc21	3	-21	-2	9.5*
Cc1ccc(S(=O)(=O)Cc2c(C)noc2C)cc1	-7	-52	0	1
SMILES	Yeast lifespan up	Yeast growth inh	Phagocytosis inh	RAM inhibit
S=C(NCCc1ccccc1)N/N=C/c1ccccc1Cl	-2	-26	/	1
COc1ccc(O)c(C(=O)CC(=O)c2ccc(F)cc2)c1	-22	-2	-1	0
CN1C(=O)C2(N=c3ccccc3=N2)c2ccccc21	-35	57*	0	1
Cc1cc(C)nc(SCc2cc(=O)c(OC(=O)c3ccco3)co2)n1	46*	-24	-10	3
CCOc1cc(/C=C(/C#N)c2ccc(F)cc2)ccc1OCc1ccc(C(=O)O)o1	-10	-23	0	6
COc1ccc(C(CC(=O)O)NC(=O)c2ccccc2)cc1OC (configuration not stated)	-11	-15	-2	3
CCN(CC)C(=O)NCc1c(C)cc(C)cc1C	/	/	/	0
N=C1C(c2nc3ccccc3[nH]2)=C(O)CN1NC(=O)COc1cccc(F)c1	1	-37	-5	0
CCSc1nc(N)nc(-c2cccs2)c1C#N	-18	84*	-1	-2
O=C(COC(=O)[C@H](Cc1ccccc1)NC(=O)c1ccco1)NCc1ccccc1	-7	-40	1	1
CCc1ccc(-n2c(=O)c3c(C)c(C)sc3n(CC(=O)NCC3CCCO3)c2=O)cc1 (configuration not stated)	/	/	/	0
CC1=C(C(=O)Nc2cccc(F)c2)C(c2ccsc2)C2=C(CC(C)(C)CC2=O)N1 (configuration not stated)	6	-11	9	1
COc1cc(CN2CCN(C(C)C)C(CCO)C2)ccc1OCc1ccccc1 (configuration not stated)	/	/	/	1
CCOC(=O)/C(=C\Nc1ccccc1C(F)(F)F)Sc1ncc(C(F)(F)F)cc1Cl	11	-33	1	10.0*
COc1ccc(/C=C2\CCCC(C(=O)C(F)(F)F)=C2O)cc1	-8	-48	3	10.0*
COc1cc(OC)c(C(=O)OC(C)C(=O)Nc2cccc(C(F)(F)F)c2)cc1OC (configuration not stated)	-5	-33	1	2
COc1nc(N/N=C/c2ccccc2F)nc(N2CCCCC2)n1	-15	-37	1	0
COc1ccc(C)cc1NC(=O)CSc1nnc(-c2ccccn2)n1Cc1ccco1	-18	-33	-2	3
CCNC(=S)N/N=C/c1ccc(F)cc1	/	/	/	1
CCCCCc1c(C)nc(N2CCc3ccccc32)[nH]c1=O	4	-46	/	9.9*
COc1cc(C(=O)Nc2nnc(C3CC3)s2)ccc1OCc1c(C)noc1C	/	/	/	5
Cc1ccc2nc(/C(C#N)=C/c3cn[nH]c3-c3ccc(F)cc3)[nH]c2c1	-11	-32	2	10*
COc1ccc(NC(=O)CSc2nnc(COc3ccccc3)n2Cc2ccco2)cc1OC	-8	-72	-1	9.9*
COc1ccc(S(=O)(=O)N2CCCCC2)cc1C(C)C	5	-24	-4	10*
CC1(C)COC(c2ccc(F)c([N+](=O)[O-])c2)=N1	6	-9	-6	3
SMILES	Yeast lifespan up	Yeast growth inh	Phagocytosis inh	RAM inhibit
Cc1cccc(C(=O)CC(=O)c2cc(Cl)ccc2O)c1	-6	83*	0	-1
O=C(COC(=O)CC1c2ccccc2CCN1S(=O)(=O)c1ccc(F)cc1)Nc1ccccc1 (configuration not stated)	2	5	-7	8.6*
Cc1ccc(N/N=C/c2c(O)cc(C)oc2=O)cc1	-31	96*	-1	0
CCN(CC)c1ccc(C(=O)O)cc1	2	-14	/	1
CC(C)CC(=O)Nc1cccc(-c2csc(-c3ccccc3)n2)c1	-14	-56	2	10*
O=C(C1CCN(C2CCN(CC3CC=CCC3)CC2)CC1)N1CCOCC1 (configuration not stated)	/	/	/	-1
O=C(CCC(=O)OCC(=O)c1ccc(-c2ccccc2)cc1)Nc1cccc2cccnc12	-18	-55	-3	10*
CCCCn1[nH]c(-c2ccccc2)cc1=O	32*	-22	10	0
CNc1ccccc(-c2ccc3ccccc3n2)c1=O	32*	-14	2	0
CCOc1cc(N2CCOCC2)c(OCC)cc1NC(=O)c1ccc(OC)cc1	/	/	/	2

From PubChem
